Assay results reported in ChEMBL document CHEMBL1124204, “Thiophene systems. 9. Thienopyrimidinedione derivatives as potential antihypertensive agents” (1988).

Legend:
Rattus norvegicus [1] = assay: Evaluated for blood pressure lowering activity in the conscious spontaneously hypertensive rats (SHR) (time to peak (h)) at a dose of 2.5 mg/kg; type: functional
Method in brief: (§1)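 Conscious adult male SHR in restrainers at 32 °C, with tail-cuff and pulse-transducer SBP recording. Groups of 4–6 got a single gavage dose in 0.5% methylcellulose or vehicle alone. SBP was sampled at 0.5, 1, 2, 3 and 4 h post-dose, and the time (h) at which the peak SBP change occurred was recorded.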

Rattus norvegicus [2] = assay: Evaluated for blood pressure lowering activity in spontaneously hypertensive rats (maximum change of systolic blood pressure (SBP)) at a dose of 2.5 mg/kg; type: functional, Artery
Method in brief: (§2)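 Adult male SHR, conscious, restrained in a chamber at 32 °C. SBP measured indirectly by tail cuff with a pneumatic pulse transducer. After baseline, groups of 4–6 received a single oral gavage dose or vehicle (0.5% methylcellulose). SBP was read at 0.5, 1, 2, 3 and 4 h, and the maximum SBP change ± SEM was reported against the vehicle effect.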

Rattus norvegicus [3] = assay: Evaluated for blood pressure lowering activity in spontaneously hypertensive rats (maximum change of systolic blood pressure (SBP)) at a dose of 5 mg/kg; type: functional, Artery; method in brief: as §2
Rattus norvegicus [4] = assay: Evaluated for blood pressure lowering activity in the conscious spontaneously hypertensive rats (SHR) (time to peak (h)) at a dose of 5 mg/kg; type: functional; method in brief: as §1
Rattus norvegicus [5] = assay: Evaluated for blood pressure lowering activity in spontaneously hypertensive rats (maximum change of systolic blood pressure (SBP)) at a dose of 10 mg/kg; type: functional, Artery; method in brief: as §2
Rattus norvegicus [6] = assay: Time to peak fall in systolic blood pressure in spontaneously hypertensive rats after oral administration of 10 mg/kg of the compound
Rattus norvegicus [7] = assay: Time to reach peak blood pressure lowering effect in spontaneously hypertensive rats after oral administration of 2.5 mg/kg of the compound
Canis familiaris = assay: Intravenous dose required to produce a 20-fold rightward shift in the phenylephrine dose-response curve in the dog; type: functional, Canis lupus familiaris
Method in brief: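 Mongrel dogs, anesthetized and bilaterally vagotomized. Mean arterial pressure was recorded via carotid cannula, and drug was given iv through the jugular vein. Phenylephrine dose–response curves were run before and after antagonist. The iv dose (μg/kg) producing a 20-fold rightward shift (DR20) was calculated; n = animals tested.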

Rattus norvegicus [8] = assay: Evaluated for blood pressure lowering activity in spontaneously hypertensive rats (maximum change of systolic blood pressure (SBP)) at a dose of 1.25 mg/kg; type: functional, Artery; method in brief: as §2
Rattus norvegicus [9] = assay: Intravenous dose required to produce a 50% inhibition of the phenylephrine pressor response in the spontaneously hypertensive rats; type: functional
Method in brief: (§3)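 Adult male SHR, anesthetized and bilaterally vagotomized. A carotid artery was cannulated for mean arterial pressure and a jugular vein for iv dosing. Phenylephrine pressor responses were measured before and after antagonist. The iv dose (μg/kg) giving 50% inhibition of the pressor response (ED50) was reported with fiducial limits.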

Rattus norvegicus [10] = species: Rattus norvegicus; assay: Peroral dose required to produce a 50 mmHg drop in systolic blood pressure (SBP) in the spontaneously hypertensive rats; type: functional; conditions: Artery, po
Method in brief: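 Adult male SHR, conscious, tail-cuff indirect SBP at 32 °C. Groups of 4–6 were given single oral gavage doses of 0.5–20 mg/kg in 0.5% methylcellulose, with SBP followed over 4 h. The dose giving a 50 mmHg SBP fall (ED50SBP, mg/kg po) was calculated by regression analysis with 95% fiducial limits; n = animals tested.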

Rattus norvegicus [11] = assay: Evaluated for blood pressure lowering activity in the conscious spontaneously hypertensive rats (SHR) (time to peak (h)) at a dose of 1.25 mg/kg; type: functional; method in brief: as §1
Rattus norvegicus [12] = assay: Time to peak fall in systolic blood pressure in spontaneously hypertensive rats after oral administration of 1.25 mg/kg of the compound
Rattus norvegicus [13] = assay: Evaluated for blood pressure lowering activity in the conscious spontaneously hypertensive rats (SHR) (time to peak (h)) at a dose of 10 mg/kg; type: functional; method in brief: as §1
Rattus norvegicus [14] = assay: Intravenous dose required to produce 50% inhibition of the phenylephrine pressor response in the spontaneously hypertensive rats; type: functional; method in brief: as §3

For COc1ccc(C(=O)n2c(=O)n(CCN3CCN(c4ccccc4OC)CC3)c(=O)c3cscc32)cc1, the Time (Rattus norvegicus [1]) was 2 h and the “Delta SBP” value (Rattus norvegicus [2]) was -59 mmHg.
In the case of CCCCCC(=O)n1c(=O)n(CCN2CCN(c3ccccc3OC)CC2)c(=O)c2cscc21, the “Delta SBP” value (Rattus norvegicus [3]) is reported as -42 mmHg and the Time (Rattus norvegicus [4]) is reported as 0.5 h.
With COc1ccccc1N1CCN(CCn2c(=O)c3cscc3n(C(=O)c3ccccc3)c2=O)CC1 the “Delta SBP” value (Rattus norvegicus [3]) was -68 mmHg and the Time (Rattus norvegicus [4]) was 1 h.
COC(=O)CCn1c(=O)n(CCN2CCN(c3ccccc3OC)CC2)c(=O)c2cscc21 was tested, and the “Delta SBP” value (Rattus norvegicus [5]) was -55 mmHg and the Time (Rattus norvegicus [6]) was 1 h.
For COc1ccc(N2CCN(CCn3c(=O)[nH]c4cscc4c3=O)CC2)cc1, the “Delta SBP” value (Rattus norvegicus [5]) was -51 mmHg and the Time (Rattus norvegicus [6]) was 0.5 h.
In the case of COc1ccccc1N1CCN(CCn2c(=O)c3cscc3n(C(C)=O)c2=O)CC1, the Time (Rattus norvegicus [1]) is reported as 0.5 h and the “Delta SBP” value (Rattus norvegicus [2]) is reported as -44 mmHg.
With CCOC(=O)n1c(=O)n(CCN2CCN(c3ccccc3OC)CC2)c(=O)c2sccc21 the Time (Rattus norvegicus [1]) was 0.5 h and the “Delta SBP” value (Rattus norvegicus [2]) was -30 mmHg.
In the case of COc1ccccc1N1CCN(CCn2c(=O)c3sccc3n(C(C)=O)c2=O)CC1, the “Delta SBP” value (Rattus norvegicus [3]) is reported as -58 mmHg and the Time (Rattus norvegicus [4]) is reported as 0.5 h.
O=c1[nH]c2sccc2c(=O)n1CCN1CCN(c2ccccc2)CC1 was tested, and the “Delta SBP” value (Rattus norvegicus [5]) was -45 mmHg and the Time (Rattus norvegicus [6]) was 1 h.
For COc1ccccc1N1CCN(CCn2c(=O)[nH]c3c(Cl)scc3c2=O)CC1, the Time (Rattus norvegicus [7]) was 0.5 h and the “Delta SBP” value (Rattus norvegicus [2]) was -75 mmHg.
In the case of COc1ccccc1N1CCN(CCn2c(=O)c3cscc3n(C(=O)c3ccc(Cl)cc3)c2=O)CC1, the “Delta SBP” value (Rattus norvegicus [3]) is reported as -14 mmHg and the Time (Rattus norvegicus [4]) is reported as 1 h.
In the case of COc1ccccc1N1CCN(CCn2c(=O)[nH]c3ccccc3c2=O)CC1, the DR20 (Canis familiaris) is reported as 10 µg/kg, the “Delta SBP” value (Rattus norvegicus [8]) is reported as -54 mmHg and the ED50 (Rattus norvegicus [9]) is reported as 0.0033 mg/kg. The ED50 (Rattus norvegicus [10]) was 0.54 mg/kg and the Time (Rattus norvegicus [11]) was 0.5 h.
With COc1ccccc1N1CCN(CCn2c(=O)c3ccsc3n(C)c2=O)CC1 the Time (Rattus norvegicus [12]) was 0.5 h and the “Delta SBP” value (Rattus norvegicus [8]) was -28 mmHg.
For COc1ccccc1N1CCN(CCn2c(=O)[nH]c3ccsc3c2=O)CC1, the Time (Rattus norvegicus [12]) was 0.5 h, the DR20 (Canis familiaris) was 4 µg/kg and the “Delta SBP” value (Rattus norvegicus [8]) was -74 mmHg. It also gave an ED50 (Rattus norvegicus [9]) of 0.0021 mg/kg and an ED50 (Rattus norvegicus [10]) of 0.19 mg/kg.
For COc1ccc(N2CCN(CCn3c(=O)[nH]c4ccsc4c3=O)CC2)cc1, the “Delta SBP” value (Rattus norvegicus [5]) was -68 mmHg and the Time (Rattus norvegicus [6]) was 1 h.
COc1cccc(N2CCN(CCn3c(=O)[nH]c4ccsc4c3=O)CC2)c1 was tested, and the Time (Rattus norvegicus [7]) was 1 h and the “Delta SBP” value (Rattus norvegicus [2]) was -28 mmHg.
With O=c1[nH]c2cscc2c(=O)n1CCN1CCN(c2cccc(Cl)c2)CC1 the Time (Rattus norvegicus [13]) was 2 h and the “Delta SBP” value (Rattus norvegicus [5]) was -20 mmHg.
With COc1ccccc1N1CCN(CCCn2c(=O)[nH]c3cscc3c2=O)CC1 the “Delta SBP” value (Rattus norvegicus [5]) was -38 mmHg and the Time (Rattus norvegicus [6]) was 1 h.
With O=c1[nH]c2cscc2c(=O)n1CCN1CCN(c2ccccc2Cl)CC1 the Time (Rattus norvegicus [12]) was 0.5 h and the “Delta SBP” value (Rattus norvegicus [8]) was -51 mmHg.
In the case of O=c1[nH]c2ccsc2c(=O)n1CCN1CCN(c2ccccc2Cl)CC1, the Time (Rattus norvegicus [12]) is reported as 0.5 h and the “Delta SBP” value (Rattus norvegicus [8]) is reported as -30 mmHg.
In the case of COc1ccccc1N1CCN(CCn2c(=O)c3cscc3n(C)c2=O)CC1, the Time (Rattus norvegicus [12]) is reported as 0.5 h and the “Delta SBP” value (Rattus norvegicus [8]) is reported as -67 mmHg.
O=c1[nH]c2ccsc2c(=O)n1CCN1CCN(c2ccccc2)CC1 was tested, and the “Delta SBP” value (Rattus norvegicus [5]) was -48 mmHg and the Time (Rattus norvegicus [6]) was 0.5 h.
COc1ccccc1N1CCN(CCn2c(=O)[nH]c3sc(Cl)cc3c2=O)CC1 was tested, and the Time (Rattus norvegicus [12]) was 0.5 h and the “Delta SBP” value (Rattus norvegicus [8]) was -25 mmHg.
In the case of CCCCn1c(=O)n(CCN2CCN(c3ccccc3OC)CC2)c(=O)c2sccc21, the Time (Rattus norvegicus [12]) is reported as 0.5 h and the “Delta SBP” value (Rattus norvegicus [8]) is reported as -28 mmHg.
In the case of Cc1ccccc1N1CCN(CCn2c(=O)[nH]c3sccc3c2=O)CC1, the “Delta SBP” value (Rattus norvegicus [5]) is reported as -70 mmHg and the Time (Rattus norvegicus [6]) is reported as 0.5 h.
COc1cc2nc(N3CCN(C(=O)c4ccco4)CC3)nc(N)c2cc1OC [PRAZOSIN] was tested, and the ED50 (Rattus norvegicus [14]) was 0.0104 mg/kg, the DR20 (Canis familiaris) was 300 µg/kg and the “Delta SBP” value (Rattus norvegicus [8]) was -60 mmHg. It also gave an ED50 (Rattus norvegicus [10]) of 0.22 mg/kg and a Time (Rattus norvegicus [11]) of 0.5 h.
